The text below walks through data of ChEMBL document CHEMBL2150893, “Synthesis of β-ionone derived chalcones as potent antimicrobial agents” (2012).

A short description of test [1]: Antifungal activity against Cryptococcus gastricus MTCC 1715 after 24 hrs by serial dilution method. In kind it is functional. The settings on record: Goffeauzyma gastrica. An outline of the steps: (§1)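 Fungal MIC by serial tube dilution. Dilutions of test compounds (1.9–500 µg/ml) were made from stock solution. Each tube held 1 ml nutrient broth and received 20 µl of standard strain culture.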

In test [2] the test system is Saccharomyces cerevisiae. As to the kind of experiment: Antifungal activity against Saccharomyces cerevisiae MTCC 172 after 24 hrs by serial dilution method. In kind it is functional. The settings on record: MTCC 172, 24 h. An outline of the steps: as §1
Test [3] relates to Bacillus subtilis. As to the kind of experiment: Antibacterial activity against Bacillus subtilis MTCC 2451 after 24 hrs by serial dilution method. In kind it is functional. The conditions noted are these: MTCC 2451, 24 h. An outline of the steps: (§2)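 Serial tube dilution MIC. Strains were grown in nutrient broth to an OD600 of 0.4-0.6. Compounds were tested at 0.78, 1.56, 3.12, 6.25, 12.5, 25 and 50 µg/ml, each in a separate tube containing 5 ml nutrient broth plus 1 ml compound solution. Tubes were incubated 24 h with shaking at 180 rpm. Growth was followed by optical density at 600 nm.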

Test [4] has as its system Pseudomonas aeruginosa. Nature of the test: Antibacterial activity against Pseudomonas aeruginosa MTCC 2642 after 24 hrs by serial dilution method. In kind it is functional. The settings on record: MTCC 2642, 24 h. The essentials:
as §2

For test [5], the system named is Aspergillus niger. Nature of the test: Antifungal activity against Aspergillus niger MTCC 1344 after 24 hrs by serial dilution method. The format is functional. The settings on record: MTCC 1344, 24 h. An outline of the steps: as §1
The test system of test [6] is Escherichia coli. Nature of the test: Antibacterial activity against Escherichia coli MTCC 82 after 24 hrs by serial dilution method. The settings on record: MTCC 82, 24 h. In kind it is functional. An outline of the steps: as §2
Test [7] relates to Staphylococcus aureus. Nature of the test: Antibacterial activity against Staphylococcus aureus MTCC 96 after 24 hrs by serial dilution method. The format is functional. The settings on record: MTCC 96, 24 h. The essentials:
as §2

For test [8], the system named is Klebsiella pneumoniae. As to the kind of experiment: Antibacterial activity against Klebsiella pneumoniae MTCC 530 after 24 hrs by serial dilution method. In kind it is functional, organism-based.
In test [9] the test system is Salmonella typhi. As to the kind of experiment: Antibacterial activity against Salmonella typhi after 24 hrs by serial dilution method. In kind it is functional, Salmonella enterica subsp. enterica serovar Typhi. The conditions noted are these: Salmonella enterica. The essentials: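 Serial tube dilution MIC in nutrient broth. Bacteria were grown until OD600 reached 0.4-0.6. Tubes held 5 ml broth plus 1 ml compound at 0.78, 1.56, 3.12, 6.25, 12.5, 25 or 50 µg/ml and were shaken at 180 rpm for 24 h. Initial medium OD was read at 600 nm.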

For test [10], the system named is Nannizzia gypsea. Nature of the test: Antifungal activity against Microsporum gypseum MTCC 4490 after 24 hrs by serial dilution method. The settings on record: MTCC 4490, 24 h. In kind it is functional. The essentials:
as §1

The test system of test [11] is Candida albicans. As to the kind of experiment: Antifungal activity against Candida albicans MTCC 3018 after 24 hrs by serial dilution method. In kind it is functional. The conditions noted are these: MTCC 3018, 24 h. An outline of the steps: as §1

In brackets after ≈: the same amount, converted by molar mass. Activity calls are given as the source filed them. No cut-off for these calls is given here.

In the case of `CC1=C(/C=C/C(=O)/C=C/c2cccnc2)C(C)(C)CCC1`, the MIC in test [1] was more than 100 µg/mL; in test [2] it was 10.5 µg/mL (≈ 37.3 µM); in test [3], 6.25 µg/mL (≈ 22.2 µM); in [4], 12.5 µg/mL (≈ 44.4 µM); in [5] it was 3.9 µg/mL (≈ 13.9 µM); in test [6], 12.5 µg/mL (≈ 44.4 µM). For the same compound, the MIC in test [7] was 6.25 µg/mL (≈ 22.2 µM); in test [9], more than 100 µg/mL; in test [10] it was more than 100 µg/mL; in [11], 35 µg/mL (≈ 124 µM). Besides, the outcome in test [8] was inactive.

With `CC1=C(/C=C/C(=O)/C=C/c2ccc(Cl)cc2)C(C)(C)CCC1`, the MIC in test [1] is more than 100 µg/mL; in test [2], 12.5 µg/mL (≈ 39.7 µM); in [3], 6.25 µg/mL (≈ 19.9 µM); in test [4], 12.5 µg/mL (≈ 39.7 µM); in [5], more than 100 µg/mL; in test [6] it was 3.12 µg/mL (≈ 9.91 µM). The MIC was 25 µg/mL (≈ 79.4 µM) in [7], more than 100 µg/mL in test [9], more than 100 µg/mL in test [10] and more than 100 µg/mL in test [11]. Besides, the outcome in [8] was inactive.

Usually MIC stands for the least concentration at which growth counts as inhibited. The low end stands for a more susceptible organism, the high end for a less susceptible organism.
